Series [1] concerns the target T1, P450 2B4 H172A (Oryctolagus cuniculus, UniProt P00178, H172A).
T1 sequence (P00178 with tags, fused parts or gaps H172A limits assumed): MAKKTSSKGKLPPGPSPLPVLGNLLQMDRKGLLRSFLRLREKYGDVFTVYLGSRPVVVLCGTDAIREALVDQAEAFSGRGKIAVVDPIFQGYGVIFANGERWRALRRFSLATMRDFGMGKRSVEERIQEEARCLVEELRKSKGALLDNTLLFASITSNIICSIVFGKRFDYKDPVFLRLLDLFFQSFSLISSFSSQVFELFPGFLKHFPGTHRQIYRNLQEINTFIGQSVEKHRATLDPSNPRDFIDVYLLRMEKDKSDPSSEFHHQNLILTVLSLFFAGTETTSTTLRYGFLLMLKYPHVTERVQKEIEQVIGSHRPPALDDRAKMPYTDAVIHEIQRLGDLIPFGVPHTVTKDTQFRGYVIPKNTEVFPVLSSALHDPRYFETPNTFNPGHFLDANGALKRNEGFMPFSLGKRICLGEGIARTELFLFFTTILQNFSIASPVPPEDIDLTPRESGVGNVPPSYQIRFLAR
Put plainly: Inhibition of 7-EFC O-deethylation by imidazole inhibitors. Format: biochemical, rabbit (Oryctolagus cuniculus).

In series [2] the target is T2, P450 2B4 H172Q (Oryctolagus cuniculus, UniProt P00178, H172Q).
T2 sequence (P00178 with tags, fused parts or gaps H172Q limits assumed): T1 sequence (P00178 with tags, fused parts or gaps H172A limits assumed) with A153Q
The series is described as above. Type of series: biochemical, rabbit (Oryctolagus cuniculus).

Series [3] deals with T3, P450 2B4 L437A (Oryctolagus cuniculus, UniProt P00178, L437A).
T3 sequence (P00178 with tags, fused parts or gaps L437A limits assumed): T1 sequence (P00178 with tags, fused parts or gaps H172A limits assumed) with A153H, L418A
Described as above. Format: biochemical, rabbit (Oryctolagus cuniculus).

The target of series [4] is T4, P450 2B4 E474D (Oryctolagus cuniculus, UniProt P00178, E474D).
T4 sequence (P00178 with tags, fused parts or gaps E474D limits assumed): T1 sequence (P00178 with tags, fused parts or gaps H172A limits assumed) with A153H, E455D
The description is as above. Format: biochemical, rabbit (Oryctolagus cuniculus).

Series [5] concerns the target T5, P450 2B4 H172F (Oryctolagus cuniculus, UniProt P00178, H172F).
T5 sequence (P00178 with tags, fused parts or gaps H172F limits assumed): T1 sequence (P00178 with tags, fused parts or gaps H172A limits assumed) with A153F
Put plainly: Spectral binding titration of imidazole ligands. The arrangement: species or system rabbit (Oryctolagus cuniculus). As to conditions: 2B4 H172F versus wild type. In short, it runs like this:
(§1)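 Protein was the His-tagged 2B4dH construct (single mutants or wild type), expressed in TOPP3 cells and Ni-NTA purified. Spectra 350–700 nm recorded after serial 5 μl additions of 100 μM 4-CPI or bifonazole. Ks came from a tight-binding equation fit, and the 4-CPI/bifonazole Ks ratio was calculated.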

Series [6] deals with T3, P450 2B4 L437A. Put plainly: Spectral binding titration of imidazole ligands. The arrangement: species or system rabbit (Oryctolagus cuniculus). As to conditions: 2B4 L437A versus wild type. In short, it runs like this: as §1

Numbering of substitutions follows the chain as printed.

Usually IC50 stands for the midpoint of a concentration-inhibition curve. A lower IC50 goes with greater potency in that assay.

For the compound `Clc1ccc(-c2c[nH]cn2)cc1` [4-CPI, 4-(4-chlorophenyl)imidazole], the IC50 in series [1] is 310 nM; in series [2], 220 nM; in series [3], 970 nM; in series [4], 240 nM. In addition, the “Ratio 4-CPI IC50/Bifonazole IC50” value in series [1] (2B4 H172A, 50 μM 7-EFC as substrate) was 0.53; in series [2] (2B4 H172Q, 50 μM 7-EFC as substrate) it was 0.29; in series [3] (2B4 L437A, 50 μM 7-EFC as substrate), 3.88; in series [4] (2B4 E474D, 50 μM 7-EFC as substrate), 0.39. The “change in the ratio of 4-CPI Ks to bifonazole Ks” value in series [5] and in series [6] was “greater than 9 fold” throughout. The “Ks (spectral dissociation constant) higher than wild type” value in series [6] is listed as ~ 50 times.

The record behind these values is paper PMC3911823 (The FEBS journal, 2011).
